In the library only some 3.9% were active in any assay of this set; here they are far more common.
UPR CHOP act: activators of apoptotic arm of unfolded protein response (CHOP). AID 449763. activation, % at 10 µM. 330,000 compounds, 0.34% hits. CHO-CHOP luciferase reporter, UPR activation, luminescence; percent of tunicamycin response over DMSO baseline;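 active = at 10 µM dose, activation of 40% or more, normalized to positive control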;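 note: 100% = tunicamycin at 10 µg/mL and 0% = DMSO alone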
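Dosing – one dose, 10 µM in 0.5% DMSO · System – CHO-CHOP cells, stable luciferase reporter of PERK-eIF2a-CHOP signalling · Input – 500 cells/well · Control set – tunicamycin 10 µg/mL final as positive, DMSO-only wells as negative · Timing – 6 h compound treatment, 37 °C · Measure – % activation vs tunicamycin · Technique – luminescence read with Steady-Glo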
XBP1 UPR activ: activators of adaptive arm of unfolded protein response (XBP1). CHO-XBP1 luciferase reporter, IRE1-XBP1 UPR activation, luminescence; percent of tunicamycin response, DMSO as zero. activation, % at 20 µM. 330,000 compounds, 0.33% hits;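 active = versus positive control, 20 µM dose yields 30% or more activation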;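 note: 100% = tunicamycin at 10 µg/mL and 0% = DMSO only wells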
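Signal: luciferase luminescence; Assay system: CHO-XBP1 luciferase reporter cells; Amount: one thousand reporter cells per well; Dosing: 20 µM single concentration, DMSO 1%; Benchmarks: high control tunicamycin 10 µg/mL final, low control DMSO vehicle only; Schedule: 6 h compound exposure at 37 °C, 5% CO2; Evaluation: percent activation relative to tunicamycin reference.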
tim23-1 inh: tim23-1 yeast growth inhibition; S. cerevisiae tim23-1 growth, BacTiter-Glo luminescence, 24 h; inhibition, % at 20 µM; 330,000 compounds, 1.3% hits;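 active = growth inhibition of the mutant yeast at or above 50%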;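 note: temperature-sensitive mutant grown at 25 °C; plate controls were DMSO-treated mutant yeast for no effect and medium wells lacking yeast for full effect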
TIM10 inh: inhibits growth of TIM10 yeast strain. S. cerevisiae TIM10 strain growth, BacTiter-Glo luminescence, 24 h. inhibition, % at 10 µM. 330,000 compounds, 1.4% hits;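 active = inhibition of 40% or more at the single tested concentration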;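 note: wild-type TIM10 isogenic control strain grown at permissive 25 °C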
tim10-1 inh: tim10-1 yeast growth inhibition. S. cerevisiae tim10-1 ts strain growth, BacTiter-Glo, 24 h. inhibition, % at 20 µM. 330,000 compounds, 2.2% hits;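 active = inhibition of at least 40%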;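 note: mutant grown at 25 °C; 0% = DMSO wells with yeast and 100% = wells holding no yeast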
tim10-1 conf: confirmation of tim10-1 mutant yeast growth inhibitors. shares compounds with tim10-1 inh. S. cerevisiae tim10-1 ts strain growth, BacTiter-Glo, 24 h. inhibition, % at 20 µM. 7,400 compounds, 56% hits;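 active = inhibition of yeast growth at or above a set limit in either of two repeat tests at 20 µM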;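 note: tim10-1 mutant grown at permissive 25 °C to find synthetic lethal compounds; 0% = DMSO yeast wells and 100% = medium wells without yeast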
Starred values were filed as active, the others as inactive; / = no result shown.

SMILES | UPR CHOP act | XBP1 UPR activ | tim23-1 inh | TIM10 inh | tim10-1 inh | tim10-1 conf
COc1ccc(-c2cnn3c4c(c(C)nc23)CCN4C(C)C)cc1OC | 3 | 19 | -2 | 15 | 43* | 25
CC(OC(=O)CCOc1ccccc1)C(=O)NC1CC1 (configuration not stated) | 1 | 2 | 11 | -4 | 1 | /
O=Cc1ccc2ccc3cccnc3c2n1 | 3 | 5 | 30 | 9 | 42* | 8
CC(C)Oc1ccc(CCC(=O)N/N=C/c2ccc3c(c2)OCO3)cc1 | 0 | -2 | 8 | 6 | 7 | /
COc1ccc(NC(=O)COC(=O)CCc2ccc(S(=O)(=O)N3CCOCC3)cc2)cc1Cl | -1 | -4 | 12 | 2 | 5 | /
COCCNC(=S)N/N=C(\C)c1cccc(C(F)(F)F)c1 | -1 | -4 | 26 | 34 | 45* | 15
O=C(CSc1cccc[n+]1[O-])N1CCCCCC1 | 2 | 2 | 6 | -17 | 13 | /
CCOc1ccc(S(=O)(=O)N2CCN(c3ccccc3F)CC2)c2cccnc12 | -1 | 0 | 33 | 22 | 45* | 25
CC(=O)N1CCN(c2ccc(NC(=O)C(C)Oc3ccc(Cl)cc3Cl)cc2)CC1 (configuration not stated) | -1 | 2 | 19 | 24 | 45* | 31*
CC1CCc2nc(/C(C#N)=C/c3cccnc3)sc2C1 (configuration not stated) | 5 | 3 | 12 | 27 | 42* | 30
Cc1cc(NCc2ccccc2)n2ncc(-c3ccccc3)c2n1 | 6 | 2 | 38 | -8 | 22 | /
O=C(NCCCNc1ccc(C(F)(F)F)cc1[N+](=O)[O-])c1ccc(Cl)cc1 | -1 | -3 | 9 | -4 | 46* | -2
CN1C(=O)/C(=C/c2cn(CC(=O)NCc3ccco3)c3ccccc23)NC1=S | 1 | -3 | 14 | 3 | 7 | /
Cc1ccc(OCCNc2cc(N3CCN(CCO)CC3)ccc2[N+](=O)[O-])cc1C | 1 | -2 | 35 | 17 | 43* | 23
CCOC(=O)c1cnc2ccc(OC)cc2c1NCc1ccccc1 | 0 | -2 | 38 | 36 | 30 | /
CSc1ccc(/C=C(\NC(=O)c2ccco2)C(=O)N2CCCCC2)cc1 | -2 | -1 | 26 | 13 | 31 | /
CSc1ccc(CCNC(=O)c2cccc3c2C(=O)N(C2CCCCC2)C3)cc1 | 1 | -5 | 36 | 23 | 42* | 18
O=C(N[C@@H](Cc1ccc(O)cc1)C(=O)O)c1cccnc1 | -2 | -1 | -12 | -3 | -1 | /
COC(=O)CC1C(=O)NCCN1C(=O)c1ccc(Cl)cc1 (configuration not stated) | 0 | 3 | 3 | -16 | 7 | /
CN(C)C(CNC(=O)CCc1c[nH]c2ccccc12)c1ccccc1 (configuration not stated) | 3 | -4 | 5 | -19 | 9 | /
Cc1[nH]c2c(C)cccc2c(=O)c1CN1CCCCCC1 | 0 | 1 | 2 | -12 | -4 | /
C=CCN(C(=O)c1csnn1)C(C(=O)NC1CCCC1)c1ccccc1 (configuration not stated) | 1 | 1 | 12 | 1 | 10 | /
COC(=O)c1ccc(/C=C/C(=O)c2ccc(OC)c(OC)c2)cc1 | 1 | -6 | 27 | 25 | 36 | /
CCOC(=O)/C=C/C(=O)N1CCc2ccccc21 | 1 | 0 | 32 | 20 | 47* | 40*
FC(F)(F)c1ccc(N2CCOCC2)c(Nc2nc3ccccc3n3cnnc23)c1 | 5 | 20 | -51 | 20 | 54* | 59*
SMILES | UPR CHOP act | XBP1 UPR activ | tim23-1 inh | TIM10 inh | tim10-1 inh | tim10-1 conf
O=S(=O)(Nc1ccc2c(c1)oc1ccccc12)N1CCCC1 | -2 | 1 | 22 | 39 | 48* | 27
Cc1ccc(-c2cc(-c3ccccc3)c3c(N)c(S(C)(=O)=O)sc3n2)cc1 | 2 | 1 | 24 | 34 | 49* | 43*
CC(C)=CCC1=C(OCC(=O)O)C(=O)c2ccccc2C1=O | 1 | 1 | 49 | 34 | 52* | 44*
N/C(=N\OC(=O)c1ccccc1Cl)c1ccncc1 | 3 | 3 | 8 | 14 | 21 | /
COc1ccc2c(COC(=O)[C@@H]3CCCN3S(=O)(=O)c3ccc(Cl)cc3)cc(=O)oc2c1 | 0 | 0 | 20 | -16 | 12 | /
Cc1ccccc1NC(=S)NC(=O)COc1ccccc1C | 3 | -3 | 33 | 20 | 27 | /
Cc1ccc(C(=O)OCC(=O)NC2CCCCCC2)c(C)c1 | 5 | 2 | 27 | 16 | 21 | /
COc1ccc(Nc2ncnc3c2cnn3Cc2ccccc2)cc1 | 2 | 1 | 38 | 29 | 46* | 34*
CN1CCN(C(=S)NC(=O)/C=C/c2cccc3ccccc23)CC1 | -1 | -3 | 19 | 18 | 51* | 9
Cc1c(-c2ccc(Cl)cc2Cl)nc2ccccc2c1C(=O)NCCN1CCOCC1 | 2 | -2 | 16 | 13 | 17 | /
COc1ccccc1/C=C1\SC(=S)N(CCC(=O)N2CCCCC2CCO)C1=O (configuration not stated) | 0 | -4 | 34 | 16 | 42* | 9
CCOC(=O)c1ccc(N2C(=O)CC(Sc3nc(C)cc(C)n3)C2=O)cc1 (configuration not stated) | 2 | -1 | 20 | -3 | 20 | /
CCOC(=O)C1=C(CSc2nc(-c3ccncc3)ccc2C#N)OC(N)=C(C#N)C1c1ccc(OC)cc1 (configuration not stated) | 5 | -1 | 48 | 21 | 45* | 23
CC(C)c1c(C(=O)N/N=C/c2cccc(OCc3ccc(F)cc3)c2)nnn1-c1nonc1N | -1 | -6 | 21 | 7 | 36 | /
COc1ccc(CC(=O)O/N=C(\N)Cc2cccc3ccccc23)cc1OC | 7 | -1 | 34 | 29 | 58* | 48*
O=C(NC1CCCC1)c1ccc2c(c1)N(Cc1ccccc1)CCS2 | -1 | -4 | 10 | 15 | -5 | /
Fc1ccc(-c2nnc(CN3CCN(c4ncc(C(F)(F)F)cc4Cl)CC3)o2)cc1 | -2 | 0 | 31 | 7 | 49* | 24
COc1cc2nc(N(CCN(C)C)C(=O)c3ccc4ccccc4c3)sc2cc1OC | 1 | -1 | 22 | 10 | 5 | /
O=C(NC1CCCCC1)c1ccc(-c2cccc([N+](=O)[O-])c2)o1 | 3 | -2 | 40 | 28 | 41* | 25
CC(=NNC(=O)CSc1nc2ccccc2o1)c1ccco1 | 0 | 2 | 1 | -2 | 3 | /
Cc1cc(C)n(-c2cc(N3CCOCC3)nc(-c3ccccc3)n2)n1 | 1 | 6 | 36 | 26 | 52* | 13
